High-throughput results as filed in PubChem.
Many of the other results were omitted from the sample, so hits are more common in it than they were.
INS promoter act = activators of insulin promoter-driven GFP, primary screen, imaging, TRM-6 cells (human fetal islet line), eGFP reporter, cell count. plate-scaled: unstimulated 0, stimulated control 100. activation, % at 2 µM. 130,000 tested, 0.81% active;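 active means activation at 2 µM above a set limit, confirmed on inspection of the cell images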;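 further: share of cells whose green reporter signal exceeds an intensity cutoff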
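Assay system: TRM-6 insulin promoter–eGFP reporter cells / Input: 1,000 cells per well / Medium: Low-glucose (5.5 mM) medium with tamoxifen / Also added: tamoxifen inducer, 0.75 µM, in seeding medium / Timing: overnight tamoxifen, then two-day compound incubation at 37 °C / Signal: automated fluorescence imaging of paraformaldehyde-fixed, Hoechst-counterstained cells, green channel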
Numbers stand for hits; . = inactive.

SMILES	INS promoter act
COc1ccc2oc(C(F)(F)C(F)F)cc(=O)c2c1	.
COC(=O)c1ccc(Oc2nc(Nc3ccccc3)nc(N(C)C)n2)cc1	585
CC(C)Cc1cc(C(=O)N2CCCC(CCC(=O)N(C)CCc3ccccn3)C2)no1 (configuration not stated)	.
O=C(C1CCCO1)N1CCN(C(=S)Nc2ccc(F)cc2)CC1 (configuration not stated)	.
COc1ccc(NC(=O)CC2C(=O)N(c3ccc(OC)cc3)C(=O)N2CCc2cccs2)cc1 (configuration not stated)	.
COC(=O)c1ccccc1OCCCN(C)C	.
COC(=O)C(CCSC)NC(=O)CNS(=O)(=O)c1ccc(Cl)cc1 (configuration not stated)	.
CC1(C(=O)NC(=S)N(CCC#N)Cc2cccnc2)CC1(Cl)Cl (configuration not stated)	.
COc1ccc(Nc2nc(-c3cccs3)cs2)c(OC)c1	592
Cc1cccc(C(=O)NCc2nnc3c4ccccc4c(-c4ccccc4)nn23)c1	.
CC(=O)c1c(C)oc2c1C(=O)c1ccccc1C2=O	.
O=C(O)C1CC=CCC1C(=O)NC1CCCCC1 (configuration not stated)	.
CCN(C(=O)Cc1ccc(Br)cc1)C1CCCCC1	.
Cc1cccc(C)c1N(CC(=O)N1CCN(c2ccccc2F)CC1)S(C)(=O)=O	.
CCc1ccc(N2C(=O)CC(N3CCC(C(=O)OC)CC3)C2=O)cc1 (configuration not stated)	542.9
CC(=O)c1cn(CC(=O)NCc2cccnc2)c2ccccc12	.
COc1ccc(NC(=O)C2=C(C)Nc3ncnn3C2c2ccccc2C(F)(F)F)c(OC)c1 (configuration not stated)	403
Cc1ccc(C(=O)Nc2ccc3c(c2)OCO3)cc1	.
COc1ccc(NC(=O)CSc2ccc3nnc(-c4cccnc4)n3n2)c(OC)c1	.
Fc1ccc(NC(=S)N2CCSC2c2cccs2)cc1 (configuration not stated)	.
OCc1nc2ccccc2n1CC(O)Cn1ccc2ccccc21 (configuration not stated)	90.9
O=C(Nc1cc(S(=O)(=O)N2CCCC2)ccc1OCC(F)(F)F)c1ccc(F)cc1	.
COCCn1cnnc1SCC(=O)Nc1ccc(Br)cc1F	.
CC(CCc1ccccc1)NC(=O)COC(=O)c1cccc2ccccc12 (configuration not stated)	.
CCOc1cc(NC(=O)c2cccs2)c(OCC)cc1NC(=O)c1ccco1	.
SMILES	INS promoter act
O=[N+]([O-])c1ccc(N/N=C/c2c[nH]c3ccccc23)cc1	223
CCOc1cc(NC(=O)c2ccco2)c(OCC)cc1NC(=O)Cc1cccc(OC)c1	.
Cc1ccccc1NC(=O)C1CCN(S(=O)(=O)c2cccs2)CC1	.
Cn1ncc(N=Cc2ccccc2)c1C(=O)Nc1cccc(Cl)c1	.
Cc1cn(S(=O)(=O)c2ccccc2[N+](=O)[O-])cn1	.
Cc1ccc(C(=O)N(C)c2nnc(-c3ccncc3)s2)cc1	.
O=C(CC1CCCCC1)N1CCCC(c2nc(-c3ccc(S(=O)(=O)N4CCCC4)cc3)no2)C1 (configuration not stated)	.
COc1ccc(-c2nc(N)n(S(=O)(=O)c3ccc(C)cc3)n2)cc1	.
CCOC(=O)C(C)Sc1nc2ccccc2c(=O)n1CC (configuration not stated)	426
O=C1CCCC(=O)N1c1ccc(O)cc1	267
CCOC(=O)N1CCN(C(=O)C2CCN(S(=O)(=O)N3CCCC3)CC2)CC1	.
CC(=O)c1c(N2CCN(C)CC2)[nH]c(-c2ccccc2)nc1=S	.
CCOC(=O)C1CCCN(C(=O)C2CCN(S(=O)(=O)CC)CC2)C1 (configuration not stated)	.
CCCCN(C(=O)NC(=O)Nc1c(C)cc(C)cc1C)S(C)(=O)=O	164
CC(/C=C/c1ccccc1)=N\NC(=O)CNC(=O)c1ccccc1Cl	.
O=C(Nc1nc2c(s1)CCc1ccccc1-2)c1ccco1	.
COc1ccc(-c2nnn(CC(=O)NCc3ccccc3)n2)cc1OC	.
CCS(=O)(=O)N1CCN(Cc2nc3ccccc3c(=O)[nH]2)CC1	.
CC(C)c1nc(CN2CCCCC2)cc(=O)[nH]1	.
COCCN1Cc2cccc(C(=O)NC(C)CCc3ccco3)c2C1=O (configuration not stated)	.
CC(C(=O)O/N=C(\N)c1cccnc1)c1ccc([N+](=O)[O-])cc1 (configuration not stated)	.
Cn1nc(C(=O)NNc2c(F)c(F)cc(F)c2F)c2ccccc2c1=O	.
Cc1ccc(C)c(-n2nnnc2SCC(=O)NCCC2=CCCCC2)c1	708
CC(C)N1CCN(CC#Cc2ccccc2)CC1CCO (configuration not stated)	.
Cc1cccc(OCc2n[nH]c(=S)n2C2CCCCC2)c1	.
SMILES	INS promoter act
Nc1nc2ccccc2n1C(=O)c1cccs1	.
O=C(NCc1ccco1)c1cnn2c(C(F)F)cc(-c3ccccc3)nc12	.
O=C(NCC1CCN(C(=O)c2ccc([N+](=O)[O-])cc2)CC1)C(=O)Nc1ccccc1	.
COc1cc2[nH]ccc(=O)c2cc1OC	.
CCC(=O)Nc1nc(-c2cc([N+](=O)[O-])cs2)cs1	.
Cc1ccccc1N1C(=O)CN(Cc2sccc2C)C1=S	84.0
CSc1ccc(NC(=O)N2CC=C(n3c(=O)[nH]c4ccccc43)CC2)cc1	.
N#Cc1cnn2c(N)c(-c3ccc(Cl)cc3)cnc12	.
CC(C)C(C(=O)NCC1CCCO1)N(Cc1ccco1)C(=O)CNS(=O)(=O)c1ccc(F)cc1 (configuration not stated)	.
CCCCCCN1C=CC(=C/C=C(\C#N)C(=O)OCC)C=C1	132.6
COc1cc2c(cc1OC)C(C(=O)Nc1ccccc1N1CCN(C)CC1)C1c3ccccc3CCN1C2=O (configuration not stated)	355
Clc1cccc(N2CCN(c3nnnn3-c3ccccc3)CC2)c1	.
CC(C)[C@H](NC(=O)[C@H](CC(=O)O)NC(=O)[C@H](CCCCN)NC(=O)[C@@H](N)CCCN=C(N)N)C(=O)N[C@@H](Cc1ccc(O)cc1)C(=O)O	.
C=Cn1nc(C)c2ccccc2c1=O	.
COc1ccc2oc3ccc(OC)cc3c(=O)c2c1	145
FC(F)(F)c1nnc(-c2ccccc2)nc1N1CCOCC1	.
CCCOc1ccc(/C=N/Nc2ccccc2[N+](=O)[O-])c(OCCC)c1	.
CSC1=NCCN1C(=O)Cc1ccc(-c2ccccc2)cc1	.
CCc1cccc(C)c1NC(=S)NCc1cccn1C	.
NNC(=O)CNC(=O)CNS(=O)(=O)c1ccccc1	.
O=C(N/N=C/C=C/c1ccccc1)c1ccc(Br)cc1	.
CCCCc1ccc(NC(=S)NCCc2ccc(F)cc2)cc1	.
CCOC(=O)c1c(NC(=O)CN2C(=O)NC(C)(c3ccccc3)C2=O)sc(C)c1C (configuration not stated)	.
O=C(O)Cc1ccc(C(=O)c2ccccc2F)s1	.
CCN(c1ccccc1)S(=O)(=O)c1cc(C(=O)Oc2ccc3c(C)cc(=O)oc3c2)ccc1C	.
O=C(CSc1nc2ccccc2[nH]1)Nc1nc(-c2ccc(Br)cc2)cs1	.
O=C(Nc1c(C(=O)NCc2ccco2)cnn1-c1ccccc1)c1cccc(F)c1	287
